In article PMC8048584 (Chemmedchem, 2021):

Molecular target: human DDR1 (Homo sapiens, UniProt Q08345)
Assay: Off-chip Mobility Shift Assay
Assay type: biochemical
Procedure, shortened: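 Carried out by a contract kinase profiling service, with details in the Supporting Information. IC50 (50 % inhibition) was read from semi-logarithmic dose-response plots of the test compound. Each value is the mean of duplicate samples.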

Chain of human DDR1 (Q08345 19-913): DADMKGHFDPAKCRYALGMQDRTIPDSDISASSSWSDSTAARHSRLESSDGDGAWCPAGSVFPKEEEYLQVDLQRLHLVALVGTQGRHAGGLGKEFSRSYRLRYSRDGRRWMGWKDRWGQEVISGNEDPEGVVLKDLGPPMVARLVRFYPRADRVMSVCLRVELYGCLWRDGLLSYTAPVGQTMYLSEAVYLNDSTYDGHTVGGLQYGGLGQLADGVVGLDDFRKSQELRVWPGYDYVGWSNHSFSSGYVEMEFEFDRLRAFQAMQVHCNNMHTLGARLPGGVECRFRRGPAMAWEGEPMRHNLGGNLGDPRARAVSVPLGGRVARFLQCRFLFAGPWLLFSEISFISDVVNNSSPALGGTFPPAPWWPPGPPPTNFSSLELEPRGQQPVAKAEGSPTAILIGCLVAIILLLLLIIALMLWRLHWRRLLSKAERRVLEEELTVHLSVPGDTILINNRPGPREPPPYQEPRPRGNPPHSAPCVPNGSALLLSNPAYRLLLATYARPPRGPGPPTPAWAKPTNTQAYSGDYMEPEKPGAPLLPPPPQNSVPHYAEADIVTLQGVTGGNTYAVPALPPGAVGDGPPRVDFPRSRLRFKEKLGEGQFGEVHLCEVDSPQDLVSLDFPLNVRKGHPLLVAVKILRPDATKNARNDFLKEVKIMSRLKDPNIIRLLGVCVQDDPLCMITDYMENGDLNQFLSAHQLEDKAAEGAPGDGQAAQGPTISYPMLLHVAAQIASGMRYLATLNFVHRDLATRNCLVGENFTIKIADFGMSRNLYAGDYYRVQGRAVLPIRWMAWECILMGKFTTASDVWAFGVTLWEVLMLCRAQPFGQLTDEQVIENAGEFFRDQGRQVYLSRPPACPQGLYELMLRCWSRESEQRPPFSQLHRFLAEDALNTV

- IC50: 92.5 nM
SMILES: O=C(Nc1ccc(Cl)c(COc2cccnc2)c1)c1cccc(C(F)(F)F)c1 [Compound 3, N‐(4‐chloro‐3‐((pyridin‐3‐yloxy)methyl)phenyl)‐3‐(trifluoromethyl)benzamide]
